Test [1] has as its target T1, Inosine-5'-monophosphate dehydrogenase (Cryptosporidium parvum, UniProt Q8T6T2).
T1 sequence (Q8T6T2 whole entry): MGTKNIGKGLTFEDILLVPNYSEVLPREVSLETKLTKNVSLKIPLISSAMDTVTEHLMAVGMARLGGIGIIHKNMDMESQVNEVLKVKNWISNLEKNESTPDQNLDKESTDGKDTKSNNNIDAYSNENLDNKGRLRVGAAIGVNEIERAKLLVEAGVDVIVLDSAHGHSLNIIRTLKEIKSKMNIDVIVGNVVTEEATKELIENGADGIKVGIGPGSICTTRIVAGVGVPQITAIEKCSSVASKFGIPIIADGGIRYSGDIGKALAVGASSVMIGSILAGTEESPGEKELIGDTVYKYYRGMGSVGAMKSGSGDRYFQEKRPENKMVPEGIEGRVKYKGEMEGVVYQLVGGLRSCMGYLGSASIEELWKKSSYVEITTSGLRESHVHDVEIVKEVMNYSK
Kind of test: Inhibition of Cryptosporidium parvum recombinant IMPDH expressed in Escherichia coli TX685 assessed as NADH production by fluorescence assay in absence of 0.05% fatty acid free bovine serum albumin. An outline of the steps: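 Enzyme (10 nM) pre-incubated with inhibitor 5 min at room temperature before adding substrates (150 μM IMP, 300 μM NAD). Inhibitor range 25 pM–5 μM. NADH read by fluorescence. Initial velocities averaged over quadruplicates. IC50 from vi/vo, mean ± SD of three independent determinations.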

The target of test [2] is T1, Inosine-5'-monophosphate dehydrogenase. The experiment in a line: Inhibition of Cryptosporidium parvum recombinant IMPDH expressed in Escherichia coli TX685 assessed as NADH production by fluorescence assay in presence of 0.05% fatty acid free bovine serum albumin. The method in brief:
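Same IMP→XMP fluorescence (NADH) assay, with 0.05% fatty acid free BSA added. Conditions: 10 nM enzyme, 5 min room-temperature pre-incubation with inhibitor, then 150 μM IMP and 300 μM NAD. IC50 from three independent experiments, mean ± SD.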

Test [3] concerns the target T2, Inosine-5'-monophosphate dehydrogenase 2 (Homo sapiens, UniProt P12268). The experiment in a line: Inhibition of human recombinant IMPDH2 expressed in Escherichia coli guaB assessed as NADH production at 5 uM by fluorescence assay.
In test [4] the target is T1, Inosine-5'-monophosphate dehydrogenase. The experiment in a line: Inhibition of Cryptosporidium parvum recombinant IMPDH expressed in Escherichia coli guaB assessed as NADH production by fluorescence assay. An outline of the steps:
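E. coli-expressed CpIMPDH at 10 nM, preincubated with inhibitor (25 pM - 5 μM) for 5 min at room temperature before adding 150 μM IMP and 300 μM NAD. NADH read by fluorescence from initial velocities, in quadruplicate. IC50 ± SD from three independent runs, some also with 0.05% fatty-acid-free BSA.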

Test [5] has as its target T2, Inosine-5'-monophosphate dehydrogenase 2. Kind of test: Inhibition of human recombinant IMPDH2 expressed in Escherichia coli guaB assessed as NADH production by fluorescence assay.
For test [6], the target named is T3, Inosine-5'-monophosphate dehydrogenase (Cryptosporidium parvum) (UniProt Q8T6T2).
T3 sequence (whole entry): T1 sequence (Q8T6T2 whole entry)
The experiment in a line: Ratio of campaign IC50 to compound IC50 for Cryptosporidium parvum recombinant IMPDH expressed in Escherichia coli TX685 in absence of 0.05% fatty acid free bovine serum albumin.

Each structure is given as a SMILES string.

One may read the IC50 as the concentration at which inhibition is half-maximal. In general, inhibition refers to how much of the control response was suppressed. Take `CC(Oc1ccnc2ccccc12)c1cn(-c2ccc(Cl)cc2)nn1` (configuration not stated): the IC50 in test [1] was 24 nM; in test [2], 230 nM. Besides, the inhibition in test [3] was less than 10%.

On to `O=C(Nc1ccc(Cl)cc1)C(Oc1cccc2ccccc12)C1CC1` (configuration not stated), for which the concentration for half-maximal inhibition (IC50) in test [1] is more than 5000 nM. In addition, in test [3], the inhibition is less than 10%.

In the case of `CC(Oc1ccnc2ccccc12)C(=O)Nc1ccc(Cl)cc1` (configuration not stated), the figures for the IC50 in test [1] and in test [2] were 660 nM and 860 nM, respectively. Moreover, the inhibition in test [3] is less than 10%.

In the case of `C[C@@H](Oc1ccnc2ccccc12)c1cn(-c2ccc(Cl)c(Cl)c2)nn1`, the concentration for half-maximal inhibition (IC50) is 9 nM in test [1] and 650 nM in test [2]. For the same molecule, the inhibition in test [3] was less than 10%.

For `C[C@@H](Oc1ccnc2ccccc12)c1cn(-c2ccc(C#N)c(Cl)c2)nn1`, the IC50 in test [1] stood at 31 nM; in test [2], 1100 nM. In test [3], the inhibition is less than 10%.

Regarding `C[C@@H](Oc1cc[n+]([O-])c2ccccc12)c1cn(-c2ccc(Cl)cc2)nn1`, the IC50 amounted to 13 nM in test [1] and 50 nM in test [2]. Further, the inhibition in test [3] is less than 10%.

As for `Clc1ccc(-n2cc(COc3ccnc4ccccc34)nn2)cc1`, the IC50 in test [1] was found to be 440 nM; in test [2], 480 nM. In test [3], the inhibition is less than 10%.

With `O=C(Nc1ccc(Cl)cc1)C(Oc1cccc2ccccc12)c1ccccc1` (configuration not stated), in test [1], the IC50 is more than 5000 nM. The inhibition in test [3] was less than 10%.

For `C[C@@H](Oc1cccc2c1ccc[n+]2[O-])c1cn(-c2ccc(Cl)cc2)nn1`, the IC50 turned out to be 24 nM in test [1] and 52 nM in test [2]. The inhibition in test [3] is less than 10%.

Take `CC(Oc1ccnc2ccccc12)c1cn(-c2ccc(C#N)cc2)nn1` (configuration not stated): the IC50 came to 140 nM in test [1] and 340 nM in test [2]. The inhibition in test [3] was less than 10%.

By EC50 is commonly meant the concentration giving half of the maximal effect. For the molecule `CC(Oc1ccccc1)C(=O)Nc1ccc(Cl)cc1` (configuration not stated), the IC50 in test [1] was 3300 nM; in test [5], more than 50000 nM. The 50% effective concentration (EC50) in test [4] amounted to 3300 nM.

For `CC(Oc1cccc2ccccc12)C(=O)Nc1ccc(Cl)cc1` (configuration not stated), the 50% inhibitory concentration (IC50) came to 1060 nM in test [1] and 1640 nM in test [2]. In test [3], the inhibition was less than 10%. In addition, in test [6], the Ratio IC50 stood at 3.

In the case of `CC(Oc1ccnc2ccccc12)c1cn(-c2ccc(C#N)c(Cl)c2)nn1` (configuration not stated), the IC50 in test [1] is 40 nM; in test [2], 1400 nM. Besides, the inhibition in test [3] was less than 10%.

Consider `CC(C)C(Oc1cccc2ccccc12)c1cn(-c2ccc(Cl)cc2)nn1` (configuration not stated), for which the 50% inhibitory concentration (IC50) in test [1] was more than 5000 nM. Also, the inhibition in test [3] is less than 10%.

Consider `C[C@H](Oc1ccnc2ccccc12)c1cn(-c2ccc(Cl)c(Cl)c2)nn1`, for which the results for the IC50 in test [1] and in test [2] were 130 nM and 880 nM, respectively. Moreover, the inhibition in test [3] was less than 10%.

`C[C@H](Oc1ccnc2ccccc12)c1cn(-c2ccc(C#N)c(Cl)c2)nn1`: the IC50 in test [1] amounted to 600 nM; in test [2], 2300 nM. Moreover, the inhibition in test [3] is less than 10%.

On to `CC(Oc1cccc2c1ccc[n+]2[O-])c1cn(-c2ccc(Cl)cc2)nn1` (configuration not stated), for which the concentration for half-maximal inhibition (IC50) in test [1] is 44 nM; in test [2] it was 59 nM. Besides, in test [3], the inhibition was less than 10%.

For the molecule `CC(Oc1cccc2ccccc12)c1cn(-c2ccccc2Cl)nn1` (configuration not stated), the concentration for half-maximal inhibition (IC50) in test [1] was more than 5000 nM. Also, the inhibition in test [3] is less than 10%.

Consider `CC(Oc1cc[n+]([O-])c2ccccc12)c1cn(-c2ccc(Cl)c(Cl)c2)nn1` (configuration not stated), for which the IC50 in test [1] amounted to 18 nM; in test [2] it was 42 nM. Moreover, the inhibition in test [3] is less than 10%.

Take `C[C@@H](Oc1cccc2ncccc12)c1cn(-c2ccc(Cl)cc2)nn1`: the results for the IC50 in test [1] and in test [2] were 9 nM and 30 nM, respectively. Besides, the inhibition in test [3] was less than 10%.

On to `CC(Oc1cc[n+]([O-])c2ccccc12)c1cn(-c2ccc(Cl)cc2)nn1` (configuration not stated), for which the IC50 stood at 29 nM in test [1] and 50 nM in test [2]. The inhibition in test [3] was less than 10%.

With `CC(Oc1ccc(Cl)c2ccccc12)c1cn(-c2ccc(Cl)cc2)nn1` (configuration not stated), the values for the IC50 in test [1] and in test [2] were 87 nM and 3900 nM, respectively. For the same molecule, the inhibition in test [3] is less than 10%.

In the case of `CC(C)C(Oc1cccc2ccccc12)C(=O)Nc1ccc(Cl)cc1` (configuration not stated), the figures for the half-inhibitory concentration (IC50) in test [1] and in test [2] were 710 nM and 830 nM, respectively. The inhibition in test [3] was less than 10%.

For `CC(Oc1ccnc2ccccc12)c1cn(-c2ccc(Cl)c(Cl)c2)nn1` (configuration not stated), the values for the IC50 in test [1] and in test [2] were 20 nM and 700 nM, respectively. Further, the inhibition in test [3] is less than 10%.

As to `CC(Oc1cccc2ccccc12)c1cn(-c2ccc(Cl)cc2)nn1` (configuration not stated), the values for the concentration for half-maximal inhibition (IC50) in test [1] and in test [2] were 130 nM and 780 nM, respectively. Further, in test [3], the inhibition was less than 10%.
